Published values pooled from the literature.
pEC50, pIC50: −log10 of the molar value.

| Compound | target or system | assay | conditions | endpoint | result |
| --- | --- | --- | --- | --- | --- |
| O=C1NN=C(N=Cc2ccccc2O)C1=NNn1c(-c2ccccc2)nc2ccccc2c1=O | Staphylococcus | microbial growth, broth dilution | 24 h | MIC | 111 µM |
| C[C@@H]1[C@H](O)[C@@H](C)/C=C/C=C/C=C/C=C/C=C/C=C/C=C/[C@H](O[C@@H]2O[C@H](C)[C@@H](O)[C@H](N)[C@@H]2O)C[C@@H]2O[C@](O)(C[C@@H](O)C[C@@H](O)[C@H](O)CC[C@@H](O)C[C@@H](O)CC(=O)O[C@H]1C)C[C@H](O)[C@H]2C(=O)O | Leishmania panamensis | parasite growth | 24 h, promastigote | pIC50 | 7.00 |
| O=C(O)C(c1c[nH]c2ccccc12)c1c[nH]c2ccccc12 | KG-1 | cell growth or viability | 20 µM, 48 h | inhibition | 23% |
| OC(CN1CCOCC1)(Cn1cncn1)c1ccc(F)cc1F (stereo not shown) | Aspergillus flavus | microbial growth, broth dilution | 48 h | MIC | 7.8 µg/mL |
| Cc1cccc2c(C(c3ccc(/C=C/C(=O)O)s3)c3c[nH]c4c(C)cccc34)c[nH]c12 | KG-1 | cell growth or viability | 5 µM, 48 h | inhibition | 1% |
| COc1ccc(-c2ccc(-c3ccc(C(=N)N)nc3)s2)cc1 | Malme-3M | cell growth or viability, SRB |  | GI50 | 1840 nM |
| CC(=O)NCN1N=C(C)C(=NNn2c(-c3ccccc3)nc3ccccc3c2=O)C1=O | Staphylococcus | microbial growth, broth dilution | 24 h | MIC | 120 µM |
| Clc1ccccc1C(c1ccccc1)(c1ccccc1)n1ccnc1 | Aspergillus flavus | microbial growth, disc diffusion | 20000 µg/mL | inhibition zone | 24 mm |
| COc1ccc(-c2c(-c3ccc(C#N)c(F)c3)nc(N3CCC(N)CC3)n(C)c2=O)cc1F | MOLM-13 | cell growth or viability, resazurin | 96 h | pEC50 | 9.02 |
| O=c1[nH]cc(F)c(=O)[nH]1 | NRK-52E | cell growth or viability, MTT | 24 h | pIC50 | 4.33 |
